# Where “and” joins values, the source holds several entries; their conditions need not be identical. Equal values may be shown once.
# Legend:
# Format in all cases: toxicity, cell-based
# [1] = system: Fibroblast; test: Multiplex assay against human fibroblast
# How it was run: (§1)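 Cells stained live at seeding with Hoechst33342, BioTracker Green Microtubule Cytoskeleton Dye, MitoTracker Red and Annexin V Alexa Fluor 680 were imaged on a CQ1 microscope at 37°C and 5% CO2 after compound addition. Their classification by CellPathfinder machine-learning gating ran from Hoechst high-intensity objects versus normal cells, to healthy, pyknosed or fragmented nuclei among normal cells, to mitotic or apoptotic among pyknosed cells. Tubulin, mitochondrial-mass and membrane-permeability phenotypes are per cents of healthy-nucleus cells.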
# [2] = system: HEK-293T; test: Multiplex assay against HEK293T; settings: human; how it was run: as §1
# [3] = system: U2OS; test: Multiplex assay against U2OS; settings: human; how it was run: as §1
# [4] = 12 h, 1 µM, compound concentration 1 uM
# [5] = 12 h, 10 µM, compound concentration 10 uM
# [6] = 24 h, 1 µM, compound concentration 1 uM
# [7] = 24 h, 10 µM, compound concentration 10 uM
# [8] = 48 h, 1 µM, compound concentration 1 uM
# [9] = 48 h, 10 µM, compound concentration 10 uM
smiles,measurement,setting,value
CCn1c(-c2nc3cc(C(=O)N4CCCC(N)C4)ccc3n2C)cc2ccccc21.Cl (centres undefined),Population Fragmented Nuclei (%),[1]; [4],17% [middle of 4 runs]
same,Population Healthy Nuclei (%),[1]; [4],67% and 54% and 55.75% and 78.2%
same,Population Hoechst High Intensity Objects (%),[1]; [4],3% and 5% and 0%
same,Population Membrane Permeable-Phenotype (%),[1]; [4],0% and 2% and 1.03% and 4.85%
same,Population Mitotic Cells (%),[1]; [4],77.42% [middle of 4 runs]
same,Population Normal (%),[1]; [4],96% and 94% and 100%
same,Population Pyknosed Nuclei (%),[1]; [4],15% and 23% and 28.16% and 14.69%
same,Population Tubulin-Different-Phenotype (%),[1]; [4],27% and 41% and 21.65% and 21.21%
same,Total Cell Count,[1]; [4],128 and 167 and 174 and 211
same,Population Healthy Nuclei (%),[1]; [5],63% and 37% and 62.74% and 73.72%
same,Population Hoechst High Intensity Objects (%),[1]; [5],1% and 3% and 0%
same,Population Membrane Permeable-Phenotype (%),[1]; [5],0% and 10.3% and 7.87%
same,Population Mitochondria Different-Phenotype (%),[1]; [5],18% and 19% and 29.7% and 27.78%
same,Population Mitotic Cells (%),[1]; [5],58% and 61% and 89.16% and 71.43%
same,Population Normal (%),[1]; [5],98% and 96% and 100%
same,Population Pyknosed Nuclei (%),[1]; [5],29% [middle of 4 runs]
same,Population Tubulin-Different-Phenotype (%),[1]; [5],69% and 80% and 72.73% and 81.48%
same,Total Cell Count,[1]; [5],221 and 186 and 263 and 293
same,Population Fragmented Nuclei (%),[1]; [6],22% [middle of 4 runs]
same,Population Healthy Nuclei (%),[1]; [6],68% and 54% and 66.49% and 74.56%
same,Population Hoechst High Intensity Objects (%),[1]; [6],0% and 9%
same,Population Membrane Permeable-Phenotype (%),[1]; [6],0% and 3% and 2.33% and 7.06%
same,Population Mitotic Cells (%),[1]; [6],70.59% [middle of 4 runs]
same,Population Normal (%),[1]; [6],99% and 90% and 100%
same,Population Pyknosed Nuclei (%),[1]; [6],17% [middle of 4 runs]
same,Population Tubulin-Different-Phenotype (%),[1]; [6],30% [middle of 4 runs]
same,Total Cell Count,[1]; [6],127 and 184 and 194 and 228
same,Population Healthy Nuclei (%),[1]; [7],66% and 46% and 70.93% and 75.81%
same,Population Hoechst High Intensity Objects (%),[1]; [7],3% and 4% and 0%
same,Population Membrane Permeable-Phenotype (%),[1]; [7],0% and 2% and 4.95% and 6.19%
same,Population Mitochondria Different-Phenotype (%),[1]; [7],40.95% [middle of 4 runs]
same,Population Mitotic Cells (%),[1]; [7],45.1% [middle of 4 runs]
same,Population Normal (%),[1]; [7],96% and 95% and 100%
same,Population Pyknosed Nuclei (%),[1]; [7],23% [middle of 4 runs]
same,Population Tubulin-Different-Phenotype (%),[1]; [7],76% and 82% and 83.33% and 85.24%
same,Total Cell Count,[1]; [7],231 and 189 and 313 and 277
same,Population Healthy Nuclei (%),[1]; [8],67% and 51% and 79.63% and 83.64%
same,Population Hoechst High Intensity Objects (%),[1]; [8],2% and 5% and 0%
same,Population Membrane Permeable-Phenotype (%),[1]; [8],1% and 2% and 1.16% and 4.47%
same,Population Normal (%),[1]; [8],97% and 94% and 100%
same,Population Pyknosed Nuclei (%),[1]; [8],8% and 15% and 6.02% and 7.01%
same,Total Cell Count,[1]; [8],137 and 193 and 216 and 214
same,Population Apoptotic (%),[1]; [9],76.92% [middle of 4 runs]
same,Population Healthy Nuclei (%),[1]; [9],72% and 57% and 86.19% and 89.14%
same,Population Hoechst High Intensity Objects (%),[1]; [9],3% and 0%
same,Population Membrane Permeable-Phenotype (%),[1]; [9],0% and 3.83% and 7.75%
same,Population Mitochondria Different-Phenotype (%),[1]; [9],22% and 16% and 24.74% and 18.08%
same,Population Normal (%),[1]; [9],96% and 100%
same,Population Pyknosed Nuclei (%),[1]; [9],8% and 3.3% and 4.28%
same,Population Tubulin-Different-Phenotype (%),[1]; [9],85% and 61.67% and 81.55%
same,Total Cell Count,[1]; [9],232 and 231 and 333 and 304
same,Population Fragmented Nuclei (%),[2]; [4],9% and 5% and 1.84% and 3.31%
same,Population Hoechst High Intensity Objects (%),[2]; [4],7% and 6% and 0%
same,Population Membrane Permeable-Phenotype (%),[2]; [4],0%
same,Population Mitochondria Different-Phenotype (%),[2]; [4],52% [middle of 4 runs]
same,Population Mitotic Cells (%),[2]; [4],87.4% [middle of 4 runs]
same,Population Normal (%),[2]; [4],92% and 93% and 100%
same,Total Cell Count,[2]; [4],351 [middle of 4 runs]
same,Population Fragmented Nuclei (%),[2]; [5],8% and 6% and 2.45% and 0.66%
same,Population Hoechst High Intensity Objects (%),[2]; [5],8% [middle of 4 runs]
same,Population Membrane Permeable-Phenotype (%),[2]; [5],0% and 0.78%
same,Population Mitotic Cells (%),[2]; [5],46% and 86.32% and 69.7%
same,Population Normal (%),[2]; [5],88% and 91% and 99.7% and 100%
same,Population Tubulin-Different-Phenotype (%),[2]; [5],66.67% [middle of 4 runs]
same,Total Cell Count,[2]; [5],398 [middle of 4 runs]
same,Population Fragmented Nuclei (%),[2]; [6],9% and 1.41% and 1.3%
same,Population Healthy Nuclei (%),[2]; [6],79% [middle of 4 runs]
same,Population Hoechst High Intensity Objects (%),[2]; [6],6% and 4% and 0.2% and 0%
same,Population Membrane Permeable-Phenotype (%),[2]; [6],0% and 1.42% and 4.76%
same,Population Mitochondria Different-Phenotype (%),[2]; [6],37% [middle of 4 runs]
same,Population Mitotic Cells (%),[2]; [6],64% and 60% and 92.7% and 77.27%
same,Population Normal (%),[2]; [6],93% and 95% and 99.8% and 100%
same,Population Tubulin-Different-Phenotype (%),[2]; [6],22% and 14% and 16.24% and 11.9%
same,Population Apoptotic (%),[2]; [7],51% and 40% and 33.59% and 49.56%
same,Population Hoechst High Intensity Objects (%),[2]; [7],12% and 9% and 0%
same,Population Membrane Permeable-Phenotype (%),[2]; [7],1% and 0% and 0.79%
same,Population Mitochondria Different-Phenotype (%),[2]; [7],72% [middle of 4 runs]
same,Population Mitotic Cells (%),[2]; [7],48% and 59% and 66.41% and 50.44%
same,Population Normal (%),[2]; [7],87% and 90% and 100%
same,Population Tubulin-Different-Phenotype (%),[2]; [7],64% and 58% and 63.64% and 33.33%
same,Population Fragmented Nuclei (%),[2]; [8],12% [middle of 4 runs]
same,Population Healthy Nuclei (%),[2]; [8],79% and 81% and 86.51% and 57.44%
same,Population Hoechst High Intensity Objects (%),[2]; [8],5% and 4% and 0%
same,Population Membrane Permeable-Phenotype (%),[2]; [8],1% and 0% and 6.55% and 0.89%
same,Population Mitochondria Different-Phenotype (%),[2]; [8],28% [middle of 4 runs]
same,Population Mitotic Cells (%),[2]; [8],79% and 85% and 95.24% and 75.9%
same,Population Normal (%),[2]; [8],94% and 95% and 100%
same,Population Apoptotic (%),[2]; [9],50% and 52% and 28.06% and 40.68%
same,Population Healthy Nuclei (%),[2]; [9],73% and 79% and 77.55% and 60.49%
same,Population Membrane Permeable-Phenotype (%),[2]; [9],0% and 1.26% and 2.04%
same,Population Mitochondria Different-Phenotype (%),[2]; [9],65% and 71% and 79.5% and 83.67%
same,Population Mitotic Cells (%),[2]; [9],49% and 47% and 71.94% and 59.32%
same,Population Normal (%),[2]; [9],84% and 91% and 99.86% and 97.59%
same,Population Healthy Nuclei (%),[3]; [4],67% and 77% and 89.25% and 83.07%
same,Population Hoechst High Intensity Objects (%),[3]; [4],0% and 5%
same,Population Membrane Permeable-Phenotype (%),[3]; [4],4% [middle of 4 runs]
same,Population Normal (%),[3]; [4],99% and 94% and 100%
same,Population Tubulin-Different-Phenotype (%),[3]; [4],2.36% [middle of 4 runs]
same,Population Apoptotic (%),[3]; [5],48% [middle of 4 runs]
same,Population Healthy Nuclei (%),[3]; [5],56% and 60% and 74.57% and 67.27%
same,Population Hoechst High Intensity Objects (%),[3]; [5],2% and 1% and 0%
same,Population Mitotic Cells (%),[3]; [5],51% and 45% and 65.85% and 73.91%
same,Population Normal (%),[3]; [5],97% and 98% and 100%
same,Population Pyknosed Nuclei (%),[3]; [5],19% and 18% and 23.43% and 27.88%
same,Population Tubulin-Different-Phenotype (%),[3]; [5],27% and 48% and 33.72% and 25.23%
same,Total Cell Count,[3]; [5],277 [middle of 4 runs]
same,Population Apoptotic (%),[3]; [6],66% [middle of 4 runs]
same,Population Healthy Nuclei (%),[3]; [6],68% and 92.18% and 84.19%
same,Population Hoechst High Intensity Objects (%),[3]; [6],1% and 3% and 0.17% and 0%
same,Population Normal (%),[3]; [6],98% and 96% and 99.83% and 100%
same,Population Pyknosed Nuclei (%),[3]; [6],9% and 5% and 6.49% and 13.68%
same,Population Apoptotic (%),[3]; [7],62% and 73% and 40% and 53.33%
same,Population Healthy Nuclei (%),[3]; [7],54% and 64% and 74.61% and 71.91%
same,Population Hoechst High Intensity Objects (%),[3]; [7],2% and 3% and 0%
same,Population Mitotic Cells (%),[3]; [7],46.67% [middle of 4 runs]
same,Population Normal (%),[3]; [7],97% and 96% and 100%
same,Population Pyknosed Nuclei (%),[3]; [7],17% and 16% and 21.16% and 25.28%
same,Population Tubulin-Different-Phenotype (%),[3]; [7],15.62% [middle of 4 runs]
same,Population Apoptotic (%),[3]; [8],75% and 70% and 44% and 47.83%
same,Population Healthy Nuclei (%),[3]; [8],76% and 70% and 90.93% and 86.01%
same,Population Hoechst High Intensity Objects (%),[3]; [8],2% and 4% and 0%
same,Population Membrane Permeable-Phenotype (%),[3]; [8],8% and 10% and 1.19% and 2.66%
same,Population Mitochondria Different-Phenotype (%),[3]; [8],3% and 9% and 0.33% and 7.4%
same,Population Mitotic Cells (%),[3]; [8],52.17% [middle of 4 runs]
same,Population Normal (%),[3]; [8],97% and 95% and 100%
same,Population Pyknosed Nuclei (%),[3]; [8],6% and 7% and 7.4% and 11.7%
same,Population Tubulin-Different-Phenotype (%),[3]; [8],5% and 8% and 1.41% and 1.78%
same,Population Apoptotic (%),[3]; [9],78% and 77% and 57.94% and 60%
same,Population Healthy Nuclei (%),[3]; [9],53% and 64% and 76.68% and 73.28%
same,Population Hoechst High Intensity Objects (%),[3]; [9],5% and 6% and 0% and 0.4%
same,Population Mitotic Cells (%),[3]; [9],40% [middle of 4 runs]
same,Population Normal (%),[3]; [9],94% and 93% and 100% and 99.6%
same,Population Pyknosed Nuclei (%),[3]; [9],19% and 16% and 18.03% and 22.27%
same,Population Tubulin-Different-Phenotype (%),[3]; [9],14.92% [middle of 4 runs]

# Source: ChEMBL document CHEMBL5724801, “EUbOPEN Chemogenomics Library - Multiplex” (2024)
